# Results as given in ChEMBL document CHEMBL4732158, “Bicyclic Ligand-Biased Agonists of S1P: Exploring Side Chain Modifications to Modulate the PK, PD, and Safety Profiles” (J Med Chem, 2021).
# Columns and labels:
# [1] = test system: Rattus norvegicus; test: Reduction in circulating lymphocytes count in Lewis rat at 1 mg/kg, po measured at 4 hrs by hematology analyzer based analysis; format: functional; parameters: scale not given: the % may be the effect or the level left
# How it was run: (§1)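 Lewis rats (n = 2−4) dosed orally at 0.5, 1, 2 or 5 mg/kg; blood parent and phosphate metabolite concentrations and lymphocyte counts taken 4 and 24 h post-dose; phosphate-to-parent ratio from 24 h levels; significance versus vehicle by ANOVA with Dunnett's test.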
# [2] = Drug metabolism in Lewis rat blood assessed as concentration of parent compound at 1 mg/kg, po measured at 24 hrs by LC-MS/MS analysis; format: ADME, organism-based; conditions: for concentration at 24 h: Lewis, blood; for concentration at 24 h / concentration: read-out: Ct; for concentration / Ct: in vivo, 1 mg/kg, 24 h; for Ct: BLD = below limit of detection; how it was run: as §1
# [3] = Pulmonary toxicity in Lewis rat assessed as fold elevation of BAL protein content at 1 mg/kg, po by chemistry analyzer based analysis relative to control; format: organism-based; conditions: in vivo
# How it was run: (§2)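 Lewis rats dosed orally; bronchoalveolar lavage protein measured at study end, expressed as fold over vehicle control.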
# [4] = Drug concentration in Lewis rat blood assessed as concentration of parent compound at 1 mg/kg, po measured at 4 hrs by LC-MS/MS analysis; format: ADME, organism-based; conditions: for concentration at 4 h: Lewis, blood; for concentration at 4 h / concentration: read-out: Ct; how it was run: as §1
# [5] = Reduction in circulating lymphocytes count in Lewis rat at 1 mg/kg, po measured at 24 hrs by hematology analyzer based analysis; format: organism-based; parameters: scale not given: the % may be the effect or the level left; conditions: in vivo; how it was run: as §1
# [6] = Half life in Lewis rat at 2 mg/kg, po measured at 4 to 72 hrs; format: ADME, organism-based; conditions: in vivo, time 4-72 hrs; for t1/2: 2 mg/kg; for half-life: Lewis
# How it was run: (§3)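 Half-life estimated from oral-dosing blood PK profiles in Lewis rats sampled at four time points: 4, 24, 48 and 72 h.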
# [7] = Ratio of drug metabolism in Lewis rat blood assessed as phosphate ester metabolite to parent drug at 2 mg/kg, po measured at 24 hrs by LC-MS/MS analysis; format: ADME, organism-based; conditions: in vivo; how it was run: as §1
# [8] = Pulmonary toxicity in Lewis rat assessed as fold elevation of BAL protein content at 2 mg/kg, po by chemistry analyzer based analysis relative to control; format: organism-based; conditions: in vivo; how it was run: as §2
# [9] = Reduction in circulating lymphocytes count in Lewis rat at 2 mg/kg, po measured at 24 hrs by hematology analyzer based analysis; format: Functional, organism-based; parameters: scale not given: the % may be the effect or the level left; conditions: in vivo
# How it was run: (§4)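 Lewis rats (n = 2−4) dosed orally; whole-blood lymphocyte counts taken 4 h and 24 h after dosing and reduction expressed versus vehicle-treated rats. Significance by ANOVA with Dunnett's test (p < 0.05 vs vehicle). Blood levels of parent and phosphate metabolite measured at the same time points in this PK/PD screen.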
# [10] = Cardiotoxicity in human iPSC derived cardiomyocytes assessed as change in heart rate at 1 nM measured over 2 hrs by multi-electrode array relative to control; format: toxicity, cell-based; conditions: stem cell-derived cardiomyocyte, 0.001 µM
# How it was run: (§5)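 Phosphate metabolite of each compound prepared and tested on cultured human induced pluripotent stem cell-derived cardiomyocytes at 1 and 10 nM; beat rate change averaged over three or more replicates per concentration unless noted (some n = 2).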
# [11] = Drug concentration in Lewis rat blood assessed as concentration of parent compound at 2 mg/kg, po measured at 4 hrs by LC-MS/MS analysis; format: ADME, organism-based; conditions: read-out: Ct; for concentration: in vivo, 2 mg/kg, 4 h; for concentration at 4 h: Lewis, blood; how it was run: as §1
# [12] = Drug concentration in Lewis rat blood assessed as concentration of parent compound at 2 mg/kg, po measured at 24 hrs by LC-MS/MS analysis; format: ADME, organism-based; conditions: in vivo; for concentration: read-out: Ct; how it was run: as §1
# [13] = test system: Rattus norvegicus; test: Reduction in circulating lymphocytes count in Lewis rat at 2 mg/kg, po measured at 4 hrs by hematology analyzer based analysis; format: functional; parameters: scale not given: the % may be the effect or the level left; how it was run: as §4
# [14] = Drug metabolism in Lewis rat blood assessed as phosphate ester metabolite to parent ratio at 1 mg/kg, po measured at 24 hrs by LC-MS/MS analysis; conditions: in vivo
# [15] = Half life in Lewis rat at 1 mg/kg, po measured at 4 to 72 hrs; format: ADME, organism-based; conditions: in vivo, time 4-72 hrs; how it was run: as §3
# [16] = Cardiotoxicity in human iPSC derived cardiomyocytes assessed as change in heart rate at 10 nM measured over 2 hrs by multi-electrode array relative to control; format: toxicity, cell-based; conditions: stem cell-derived cardiomyocyte, 0.01 µM; how it was run: as §5
# [17] = in vivo, 1 mg/kg, 4 h, 1 mg/kg, 4 h
concentration at 24 h [2] [nM],concentration at 4 h [4] [nM],Activity [5] [%],Activity [9] [%],Ratio [14],SMILES,Activity [1] [%],fold change (FC) [3],Activity [10] [%],Activity [16] [%],other results
24,24,0,,0.27,CCCC/C=C\[C@@H]1CCc2cc([C@H]3CC[C@](N)(CO)C3)ccc2C1,4,,,,
140,66,74,,5.8,CC/C=C/CC[C@@H]1CCc2cc([C@H]3CC[C@](N)(CO)C3)ccc2C1,27,1.1,-11,-33,half-life [15]: 4 h
77,57,72,,2.6,CCCC/C=C/[C@@H]1CCc2cc([C@H]3CC[C@](N)(CO)C3)ccc2C1,0,,,,half-life [15]: > 75 h
51,31,62,,2.3,"CCC/C=C/CC1CCc2cc([C@H]3CC[C@](N)(CO)C3)ccc2C1 (single isomer, unassigned)",10,,-9.6,-23,half-life [15]: 62 h
39,66,71,,0.64,CCCCOC[C@@H]1CCc2cc([C@H]3CC[C@](N)(CO)C3)ccc2C1,42,0.95,,,
210,244,78,,0.86,CCCCCOC1CCc2cc([C@H]3CC[C@](N)(CO)C3)ccc2C1 (stereo in doubt; 10a),,0.94,,,"Activity ([1]; 1 mg/kg, 4 h): 62%"
73,,63,,0.36,CCCCSC[C@@H]1CCc2cc([C@H]3CC[C@](N)(CO)C3)ccc2C1,6,1.1,-28,-46,"Ct ([4]; in vivo, 1 mg/kg, 4 h, BLD = below limit of detection): Bld; half-life [15]: 27 h"
18,12,32,,,CCCCCOC[C@H]1CCc2cc([C@H]3CC[C@](N)(CO)C3)ccc2C1,7,1.7,,,
,,,44,,"CCCCSCC1CCc2cc([C@H]3CC[C@](N)(CO)C3)ccc2C1 (single isomer, unassigned)",,,-14,-25,Ratio [7]: 0.23; fold change (FC) [8]: 1.1; concentration at 4 h [11]: 138 nM; concentration [12]: 110 nM; Activity [13]: 20%
,,67,,0.27,CCCCCOC1CCc2cc([C@H]3CC[C@](N)(CO)C3)ccc2C1 (stereo in doubt; 10b),,,-12,-49,"Activity ([1]; 1 mg/kg, 4 h): 32%; concentration [2]: 240 nM; concentration [4, 17]: 215 nM"
180,165,69,,1.3,CC/C=C\CC[C@@H]1CCc2cc([C@H]3CC[C@](N)(CO)C3)ccc2C1,31,,-21,-38,half-life [15]: 5 h
14,10,71,,8.6,"CCC/C=C\CC1CCc2cc([C@H]3CC[C@](N)(CO)C3)ccc2C1 (single isomer, unassigned)",13,,-11,-25,half-life [15]: 59 h
,,82,,,CCCCCCOC1CCc2cc([C@H]3CC[C@](N)(CO)C3)ccc2C1 (stereo in doubt; 30a),,1.1,-39,-40,"Activity ([1]; 1 mg/kg, 4 h): 39%; concentration [2]: 28 nM; concentration [4, 17]: 53 nM"

# More lines, now with the values behind:
SMILES,concentration at 24 h [2] [nM],concentration at 4 h [4] [nM],Activity [5] [%],Activity [9] [%],Ratio [14],Activity [1] [%],fold change (FC) [3],Activity [10] [%],Activity [16] [%],other results
CCCCCOC[C@@H]1CCc2cc([C@H]3CC[C@](N)(CO)C3)ccc2C1,28,27,80,,,27,2,,,
CCCCCCCOC1CCc2cc([C@H]3CC[C@](N)(CO)C3)ccc2C1 (stereo in doubt; 33b),,,,,,,1,,,"Activity ([1]; 1 mg/kg, 4 h): 14%; concentration [2]: 25 nM; concentration [4, 17]: 40 nM"
COCCCCCCC1CCc2cc([C@H]3CC[C@](N)(CO)C3)ccc2C1 (stereo in doubt; 25b),,,,79,,,,-25,,"t1/2 [6]: 26 h; Ratio [7]: 2.5; fold change (FC) [8]: 1.2; concentration [11]: 320 nM; concentration [12]: 295 nM; Activity ([13]; 2 mg/kg, 4 h): 45%"
C=CCCCC[C@@H]1CCc2cc([C@H]3CC[C@](N)(CO)C3)ccc2C1,40,30,75,,19,9,,,,half-life [15]: 47 h
C=CCCOC[C@@H]1CCc2cc([C@H]3CC[C@](N)(CO)C3)ccc2C1,,,,74,,,,,,half-life [6]: 11 h; Ratio [7]: 0.9; concentration at 4 h [11]: 170 nM; concentration [12]: 48 nM; Activity [13]: 55%
COCCC1CCc2cc([C@H]3CC[C@](N)(CO)C3)ccc2C1 (stereo in doubt; 21a),,,,12,,,,,,Activity [13]: 0%
CCCCCCOC1CCc2cc([C@H]3CC[C@](N)(CO)C3)ccc2C1 (stereo in doubt; 30b),,,,,,,1.4,,,"Activity ([1]; 1 mg/kg, 4 h): 20%; concentration [2]: 417 nM; concentration [4, 17]: 362 nM"
"CCSCCCC1CCc2cc([C@H]3CC[C@](N)(CO)C3)ccc2C1 (single isomer, unassigned)",,,,74,,,,-42,-53,half-life [6]: 14 h; concentration at 4 h [11]: 190 nM; concentration [12]: 42 nM; Activity [13]: 65%
CCCOCCOC1CCc2cc([C@H]3CC[C@](N)(CO)C3)ccc2C1 (stereo partly drawn),,46,70,40,,72,1.3,,,Ratio [7]: 2.4; Ct [2]: Bld; concentration at 4 h [11]: 100 nM; Ct ([12]; BLD = below limit of detection): Bld; Activity [13]: 0%
COCCCC1CCc2cc([C@H]3CC[C@](N)(CO)C3)ccc2C1 (stereo in doubt; 22b),,,,66,,,,-20,-25,"t1/2 [6]: 14 h; Ratio [7]: 0.9; fold change (FC) [8]: 1.6; concentration [11]: 215 nM; concentration [12]: 86 nM; Activity ([13]; 2 mg/kg, 4 h): 62%"
COCCOC[C@@H]1CCc2cc([C@H]3CC[C@](N)(CO)C3)ccc2C1,,15,13,,,16,1.3,,,Ct [2]: Bld
CCCCCCCOC1CCc2cc([C@H]3CC[C@](N)(CO)C3)ccc2C1 (stereo in doubt; 33a),,32,80,,,,0.85,,,"Activity ([1]; 1 mg/kg, 4 h): 13%; concentration [2]: 54 nM; half-life [15]: 29 h"
CCCSCC[C@@H]1CCc2cc([C@H]3CC[C@](N)(CO)C3)ccc2C1,,,,73,,,,-43,-42,Ratio [7]: 0.17; fold change (FC) [8]: 1.1; concentration at 4 h [11]: 193 nM; concentration [12]: 72 nM; Activity [13]: 63%
CCCOCCOC[C@H]1CCc2cc([C@H]3CC[C@](N)(CO)C3)ccc2C1,,78,20,,,67,2.4,,,Ct [2]: Bld
COCCC1CCc2cc([C@H]3CC[C@](N)(CO)C3)ccc2C1 (stereo in doubt; 21b),,,,2,,,,,,
